This is a sample that favours compounds with a hit; in the whole collection about 6.8% have one here.
ALR inh = inhibitors of human ALR sulfhydryl oxidase, primary screen, biochemical, H2O2 detection, HRP-luminol luminescence, single point; 290,000 tested, 3.8% active; AID 485317, 2010; purified ALR, DTT oxidation; inhibition, % (no concentration beside the values); FAD-linked sulfhydryl oxidase ALR (Homo sapiens), P55789;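 active means mean replicate inhibition above about 79%, with every replicate also reaching it, limit read from the data; inconclusive means only one of the two criteria met; inactive means mean below limit and not every replicate reaching it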
Target sequence (P55789 whole entry, looked up): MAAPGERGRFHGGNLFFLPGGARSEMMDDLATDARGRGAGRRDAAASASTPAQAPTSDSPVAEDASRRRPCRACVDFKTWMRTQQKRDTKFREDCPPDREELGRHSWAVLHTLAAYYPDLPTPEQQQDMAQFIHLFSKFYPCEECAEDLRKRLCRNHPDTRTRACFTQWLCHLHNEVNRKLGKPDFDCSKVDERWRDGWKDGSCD
HCV core dimer = inhibitors of HCV core protein dimerization, primary screen, biochemical, TR-FRET, high-throughput. inhibition, % at 5 µM. 300,000 tested, 0.33% active. TR-FRET GST/Flag-core106 dimerization, 1536-well;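 active means inhibition above the mean of all tested compounds plus 3 SD, set per screening campaign, cut at about 45% in these data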
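System: GST/Flag-tagged HCV core106 proteins. Incubation: compound-protein-antibody incubation 4 h at 22.5 °C. Technique: HTRF with 340 nm excitation, 617/671 nm emission. Medium: KF-containing HEPES buffer, pH 7.45, DTT, CHAPS, BSA. Read-out: inhibition (%) from 671 over 617 nm ratio. Also added: Eu(K)-anti-GST 90 ng/mL plus XL665-anti-Flag 1 µg/mL.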
AI-2 QS modul = Vibrio harveyi AI-2 quorum sensing modulators, primary screen, JMH597 strain, luminescence/OD600 ratio. Vibrio harveyi JMH597 AI-2 luminescence/OD600 ratio, 9 h; stronger effect = lower value; strain lacks LuxN and CqsS sensors; 0 = neutral-control median. activity change, % at 7.5 µM. 300,000 tested, 0.4% active; in the data active means activity change below about -75%, passing the limit was not always enough; inconclusive means no clear call, values can overlap the other calls;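 further: luminescence divided by OD600 gain over 9 h not by final OD600 alone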
HSF1 activator = HSF-1 activators, primary screen, NIH3T3-HGL cells, MG132 stress, luminescence, single point. NIH3T3-HGL HSF-1 luciferase reporter, 8 h; 100% = twice DMSO control signal. activation, % at 9 µM. 300,000 tested, 1.7% active. AID 504408, 2011;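 active means mean replicate activation of at least 50% with a set share of replicates each reaching 50%; inconclusive means only one of those two conditions met; inactive means mean below 50% and too few replicates reaching it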
HSF1 inh = HSF1 inhibitors in luciferase reporter cells, primary screen, cell-based, NIH3T3, luminescence; activity change, negative = inhibition, % at 7.5 µM (by protocol); NIH3T3-HGL HSE-luciferase, MG132-induced, luminescence 8 h; stronger effect = lower value; 300,000 tested, 0.77% active;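 active means more than half of replicate wells show activity change below -50%, luminescence cut by over half; inconclusive means some wells, but at most half, below -50%; inactive means no replicate well below -50%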;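 further: luciferase reports HSF-1 transcriptional activity via heat shock element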
PHOSPHO1 inh = PubChem AID 1565; 290,000 tested, 1.1% active; recombinant PHOSPHO1, absorbance phosphatase assay; inhibition, % at 13.3 µM; in the data active means inhibition above about 60%
Target sequence (Q8TCT1 whole entry, looked up): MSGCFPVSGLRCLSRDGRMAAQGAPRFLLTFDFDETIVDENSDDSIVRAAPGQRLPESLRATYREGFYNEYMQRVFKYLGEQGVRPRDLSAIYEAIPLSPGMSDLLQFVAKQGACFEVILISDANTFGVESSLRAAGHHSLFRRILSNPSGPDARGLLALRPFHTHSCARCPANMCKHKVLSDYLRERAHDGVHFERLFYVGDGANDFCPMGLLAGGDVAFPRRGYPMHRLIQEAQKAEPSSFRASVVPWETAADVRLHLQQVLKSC
Of the large screens only hits and unclear results are named; the others gave an inactive call.

COc1ccc(Nc2nc(N)nc(CSc3nccn3C)n2)cc1	HSF1 activator 55
CC1=Nc2cccc3cccc(c23)N1C	ALR inh 99.1
NNC(=O)c1ccncc1	none (no result: ALR inh, HCV core dimer, HSF1 activator, HSF1 inh)
CC(=O)c1cccc(S(=O)(=O)N2CCn3cccc3C2C)c1 (configuration not stated)	none (no result: HCV core dimer, AI-2 QS modul, HSF1 activator, HSF1 inh, PHOSPHO1 inh)
C/C(=N\NC(=O)c1nn(C)c(C)c1Br)c1ccc(NC(=O)C2CCCC2)cc1	none (no result: HCV core dimer, HSF1 activator, HSF1 inh)
CCN(c1ccccc1)S(=O)(=O)c1cccc(C(=O)N(C)CCOc2ccccc2)c1	none (no result: PHOSPHO1 inh)
Cc1ccc(C)c(COc2coc(CN3CCN(C(=O)c4ccco4)CC3)cc2=O)c1	none (no result: ALR inh, PHOSPHO1 inh)
CNC(=O)CN1C(=O)CSc2ncccc21	none
CC(=O)NCCC(=O)Nc1sc2c(c1-c1nc3ccccc3[nH]1)CCCC2	ALR inh 98
CC(=O)Nc1ccc2c(c1)ncn2-c1ccccc1	none
Cc1ccc(NS(=O)(=O)c2ccc(C(=O)N3CCCC(C(F)(F)F)C3)cc2)cc1 (configuration not stated)	none (no result: PHOSPHO1 inh)
COc1ccc(-c2ccc(CCC(=O)O)n2NC(=O)c2cccs2)cc1	none
COc1ccc(Cn2c(O)c(C=Nc3ccc(O)cc3)c3ccccc3c2=O)cc1	none
Cc1ccc(-c2csc(NC(=O)CSc3nc(C)cs3)n2)cc1	ALR inh inconclusive
CN(C)S(=O)(=O)N1CCN(CC(O)COc2ccc(-c3ccccc3)cc2)CC1 (configuration not stated)	none
COc1ccc(CCn2c(-c3ccc(Cl)cc3)n[nH]c2=S)cc1OC	none
O=C(CN1C(=O)C2CCCCC2C1=O)Nc1nc(-c2ccccn2)cs1 (configuration not stated)	PHOSPHO1 inh 70.9
Cn1c(=O)c2c(-c3ccccc3)n(Cc3cccnc3)cc2n(C)c1=O	none
S=c1[nH]nc(COc2ccc(Cl)cc2Cl)n1-c1ccccc1	ALR inh 84
CCOC(=O)c1c(NC(=O)C2CC(Cl)=CCC2C(=O)O)sc2c1CCCCC2 (configuration not stated)	ALR inh 97.7
Cc1cc(Br)ccc1-n1[nH]c(C)c(C=Nc2cccc3nsnc23)c1=O	none
CCOC(=O)c1nn(-c2ccc(Cl)cc2)c(C)cc1=O	none
CC(C)CCc1c(O)nc(SCC(C)C)[nH]c1=O	ALR inh 89
Oc1ccc2ccccc2c1CN1CCN(C/C=C/c2ccccc2)CC1	HSF1 activator 185
O=C(COc1ccc(Br)cc1Cl)NC(=O)NCc1ccccc1	HSF1 activator 67
CC(C)c1nnc(NC(=O)CN2C(=O)c3ccccc3C2=O)s1	AI-2 QS modul inconclusive, PHOSPHO1 inh 89
CCCCCc1nc2c(=O)n(C)c3ccccc3c2o1	none
CSc1nc(SCC(=O)NC(c2ccccc2)c2ccccc2)c2c3c(sc2n1)CN(C)CC3	ALR inh 93
CCCc1cc(=O)[nH]c(SCC(=O)Nc2ccc(C)c(S(=O)(=O)N3CCCCC3)c2)n1	none (no result: HCV core dimer, AI-2 QS modul, HSF1 activator, HSF1 inh, PHOSPHO1 inh)
COc1ccc(-c2nc(CS(=O)CC(=O)N3CCOCC3)c(C)o2)cc1OC (configuration not stated)	ALR inh 99.5
CCc1ccc(NC(=O)Nc2cccs2)cc1	PHOSPHO1 inh 74
CC(C)c1ccc(S(=O)(=O)Nc2ccc(O)c(Sc3ncn[nH]3)c2)cc1	ALR inh 98.7 (no result: HCV core dimer)
O=C(Cc1ccccc1Cl)Nc1cccnc1	none
COc1ccc(-n2ccnc(SCC(=O)NC3CCCC3)c2=O)cc1	none
COc1ccccc1CNc1ccc(C(=O)O)cc1	none
Cc1ccsc1/C=N/N=C/c1sccc1C	none
Cc1ccc(Nc2c(-c3ccccc3O)nc3cnccn23)cc1	ALR inh 98.9
CN(C(=O)c1cnccn1)c1c(N)n(Cc2ccccc2)c(=O)[nH]c1=O	none (no result: PHOSPHO1 inh)
CCCn1c(SCC(=O)NC(C)(C)C)nnc1-c1ccco1	none
CCNc1ccc(Br)cc(C(=O)/C=C/c2c(Cl)cccc2Cl)c1=O	HSF1 activator 72.7
COc1ccc(NC(=O)N(C)C[C@H]2Oc3ccc(NS(=O)(=O)c4c(C)noc4C)cc3C(=O)N([C@H](C)CO)C[C@@H]2C)cc1	none (no result: HCV core dimer, AI-2 QS modul, HSF1 activator, HSF1 inh, PHOSPHO1 inh)
c1ccc(-n2cnc3cc(NCc4ccccn4)ccc32)cc1	ALR inh 99.6
CCc1ccc(/C=C/C(=O)c2ccc(N3CCOCC3)cc2)cc1	HSF1 activator 54.9
CC1CN(C(=O)c2cc3cc(F)ccc3[nH]2)CC(C)O1 (configuration not stated)	none (no result: HCV core dimer)
COc1ccccc1-c1n[nH]c(=S)o1	none (no result: AI-2 QS modul, HSF1 activator, HSF1 inh)
Cc1cc(Br)ccc1OCC(=O)NNC(=O)C(=O)Nc1ccccc1	none
Cc1cc(NC(=O)CN2C(=O)NC(C)(c3ccc(OC(F)F)cc3)C2=O)no1 (configuration not stated)	none
Cc1ccc(C(=O)Nc2cnc3ccccc3c2)cc1	HSF1 inh -67
COc1ccccc1-c1cc(C(=O)NC(C)C)no1	HSF1 activator 54.0, PHOSPHO1 inh 60.5
O=C(O)c1ccc(CSc2nnnn2-c2ccc(F)cc2)cc1	none
N#Cc1c(Cl)nc(SCc2ccccc2)nc1-c1ccccc1	PHOSPHO1 inh 96 (no result: AI-2 QS modul, HSF1 activator, HSF1 inh)
Cc1ccccc1-n1c(-c2ccoc2C)n[nH]c1=S	none (no result: ALR inh)
CSc1ccc(-c2nc(CN3CCCCC3c3cccnc3)c(C)o2)cc1 (configuration not stated)	none
COc1ccc(N2CCN(C(=O)CCN3C(=S)NC(C)(C)CC3C)CC2)cc1 (configuration not stated)	ALR inh 88
O=C(O)CCSc1ncnc2sc(-c3ccccc3)cc12	HSF1 inh -63.7
Cc1cccc(NC(=O)C2CCN(C(=O)[C@@H]3Cc4ccccc4CN3)CC2)c1	none
Cc1cc(C=C2C(=O)CCCC2=O)c(C)n1-c1ccccc1	HCV core dimer 55.1 (no result: ALR inh)
CCNC(=O)N1c2ccc(OCC)cc2C(C)=CC1(C)C	ALR inh 88
CCN(CC)CCCn1c2c(c(SCC(=O)Nc3ccc4c(c3)OCCO4)nc1=O)CCC2	ALR inh 98.0 (no result: PHOSPHO1 inh)
NC(=O)c1ccccc1NC(=O)COc1ccc2c(c1)OCO2	none

Screens as filed in PubChem.
